For 96 compounds, cytotoxicity results are on record in ChEMBL document CHEMBL4513216, “Probing the Open Global Health Chemical Diversity Library for Multistage-Active Starting Points for Next-Generation Antimalarials” (ACS Infect Dis, 2020).

The data set in a line: Toxicity liver stage against HepG2, at 10uM. The class given is cell-based. On the set-up: test concentration 10 uM, cell line HepG2-A16-CD81EGFP. To be noted: human, HepG2-A16-CD81EGFP cells; read-out: INHIBITION
In a few lines: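 Uninfected HepG2-A16-CD81EGFP cells, 3 × 10^3 per well, 1536-well, plated on prespotted compound at 10 μM final, parasite-free screening media added to match infected plates; puromycin 10 μM positive, DMSO 0.5% negative; run in parallel with 48 h PbLuc assay at 37 °C, 5% CO2; viability by CellTiter-Glo luminescence, normalized to controls.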
As to `Cc1ccccc1N1CC2(CCCCN2CC2CC2)CC1=O` (stereo unspecified), the cytotoxicity at 10 µM was 10.4%.

Regarding `O=C(CCn1c(C(F)(F)F)cc2cccnc21)NC1CCCC1`, the cytotoxicity at 10 µM was -14.3%.

Consider `COc1cccc2ccc(N3CCC(O)(c4ccc(C)cn4)CC3)nc12`, for which the cytotoxicity at 10 µM was -0.942%. For `NS(=O)(=O)CCCC(=O)N1CCC2(CC1)c1ccccc1CC2O` (stereo unspecified), the cytotoxicity at 10 µM was found to be 4.71%.

Take `O=C1CC(c2ccccc2)C2(CCN(CC3CC3)CC2)N1` (stereo unspecified): the cytotoxicity at 10 µM was -6.47%. Take `CC(C)NCc1cc2n(n1)CCN(C1CCCCC1)C2`: the cytotoxicity at 10 µM is -8.9%. On to `CCOCC1CN(C(=O)c2ccncn2)Cc2cnn(C)c21` (stereo unspecified), for which the cytotoxicity at 10 µM is -143%.

With `CCCS(=O)(=O)N1C[C@@H](Oc2ncccc2F)[C@H]2OCCC[C@H]21`, the cytotoxicity at 10 µM turned out to be 2.95%. Next, `CCn1cc(NC(=O)NCC(O)c2ccccc2)cn1` (stereo unspecified): -1.14%; `CCOC(=O)c1sc2ccsc2c1CNC(=O)CCOC`: -16.7%.

In the case of `COc1ccnc(CN2CCC=C(C(C)NC(C)=O)C2)c1OC` (stereo unspecified), the cytotoxicity at 10 µM was -8.81%.

Turning to `Cc1ccc(CCc2nc(C3CCOC3)no2)o1` (stereo unspecified), the cytotoxicity at 10 µM turned out to be 3.04%.

`Cc1oc(C)c(C(=O)NCc2ccccc2CN(C)C)c1C`: the cytotoxicity at 10 µM is -16.9%. In the case of `COc1nn(C)c2c1CCCN(C(=O)c1cscn1)C2`, the cytotoxicity at 10 µM is -97.2%. On to `CS(=O)(=O)CCN1CCc2c(ncn2C2CC2)C1`, for which the cytotoxicity at 10 µM was -6.06%.

Consider `COC(=O)c1ccc2ccn(CC3CCCO3)c(=O)c2c1` (stereo unspecified), for which the cytotoxicity at 10 µM is -15.8%. For the compound `Cc1cc(C(=O)NCC2CCCC2)c(C)n1-c1cccnc1`, the cytotoxicity at 10 µM turned out to be 5.69%. Next, `Cn1cccc1CN1CCC2(CCCN(C(=O)c3cccnc3)C2)CC1`: -147%. Take `CC(C)(C)C(=O)NCC(=O)NC1CC(c2cccc(Cl)c2)C1` (stereo unspecified): the cytotoxicity at 10 µM was -1.72%. The figure for `NC(=O)c1ccc(C2CCCN2C(=O)CCn2nnc3ccccc32)s1` (stereo unspecified) is 3.92%. As to `Cc1nc(CN2CCC(C(=O)O)(n3ccc(-c4ccco4)n3)CC2)co1`, the cytotoxicity at 10 µM is -12.1%. With `O=C1NCCCCC1NC(=O)N1CCCc2ccccc21` (stereo unspecified), the cytotoxicity at 10 µM was -3.49%.

Take `CSc1nnc(CNC(=O)Nc2ccccc2F)n1C`: the cytotoxicity at 10 µM was 4.09%. Next, `O=C(NCCCN1CCOCC1)c1cc(-c2ccco2)[nH]n1`: -15.4%. Regarding `Cn1c(=O)n(C)c2cc(NS(=O)(=O)Cc3ccccc3)ccc21`, the cytotoxicity at 10 µM was -4.62%. Next, `CC(C)N1CCCC1c1nc(N(C)C)ncc1I` (stereo unspecified): -0.358%.

`CN(C)c1ccc(CCNC(=O)NCc2ccc(N(C)C)nc2)cc1`: the cytotoxicity at 10 µM was -11.2%. Next, `CCOc1cc(CN(C)Cc2ccccc2)ccc1OC(F)F`: -14.7%; `Cc1ccc(CC(=O)N2CCN(CC(O)c3ccccc3)CC2)cn1` (stereo unspecified): -10.9%; `Cc1cnc(C)c(Oc2ccc(Cl)c(CN3CCCC3)c2Cl)n1`: 2.61%. For `CC(C(=O)N(C)Cc1ccc(Br)o1)n1cncn1` (stereo unspecified), the cytotoxicity at 10 µM was 5.87%. As to `Cc1ccc(CN2CCCn3c(nc(CN4CCCC4)cc3=O)C2)s1`, the cytotoxicity at 10 µM was -0.207%. As to `Cc1ccc(CNc2ccc(C(=O)N3CCNC(=O)C3)cn2)cc1`, the cytotoxicity at 10 µM was found to be 4.64%. On to `Cc1ccc(CNC(=O)NCC(=O)NC(C)(C)C)c(N2CCCC2)c1`, for which the cytotoxicity at 10 µM is 5.68%. For the compound `CN1CCC(N(C)C(=O)Nc2ccc(Cl)cc2)CC1`, the cytotoxicity at 10 µM was -0.211%. Regarding `CCn1nc(C)c(CNCCn2cc(C)cn2)c1C`, the cytotoxicity at 10 µM is -4.91%. With `CN(Cc1nnc(C2CC2)o1)C(c1ccc(F)cc1)c1cccnc1` (stereo unspecified), the cytotoxicity at 10 µM was -4.06%. As for `CSCc1cc(F)ccc1CNCc1ccncc1`, the cytotoxicity at 10 µM is -7.53%. For the compound `NC(=O)NC(CC(=O)NCCc1cccc(F)c1)c1cccs1` (stereo unspecified), the cytotoxicity at 10 µM is 1.55%. As for `O=C(CCNC(=O)c1sccc1-c1ccccc1)NC1CCS(=O)(=O)C1` (stereo unspecified), the cytotoxicity at 10 µM was found to be 1.9%. For `CC(C)c1nc(CCN(C)c2nccc(N3CCCC(O)C3)n2)no1` (stereo unspecified), the cytotoxicity at 10 µM was -12%.

For `Cc1cc(C)c(C(=O)NCCNc2ncnc3ccccc23)c(=O)[nH]1`, the cytotoxicity at 10 µM was 21%. As for `NC(=O)N1CCc2cc(C(=O)O)c(-c3ccsc3)nc2CC1`, the cytotoxicity at 10 µM worked out at 18.3%. With `O=C(NCC1CC1)c1ccc(NC(=O)c2ccco2)cc1`, the cytotoxicity at 10 µM turned out to be 7.91%. Turning to `Cc1cc2[nH]c(=O)c(=O)[nH]c2cc1S(=O)(=O)NC1CCCCC1`, the cytotoxicity at 10 µM is -8.41%. For the compound `Cc1cccc(C)c1OCCNC(=O)CN1CCN(C)CC1C` (stereo unspecified), the cytotoxicity at 10 µM is -6.28%. On to `O=C(NC1CCCOc2cc(Cl)ccc21)c1ccc(=O)[nH]n1` (stereo unspecified), for which the cytotoxicity at 10 µM worked out at 1.5%. For the compound `Cc1cccnc1CN(C)CC1(O)CCCN(CC2CCCCC2)C1=O` (stereo unspecified), the cytotoxicity at 10 µM was -4.09%.

For `COCC(=O)N1CCC2(CCC2N(C)Cc2ccco2)CC1` (stereo unspecified), the cytotoxicity at 10 µM amounted to 0.169%. In the case of `CCc1cnc2c(c1Nc1ccncc1)c(=O)n(C)c(=O)n2C`, the cytotoxicity at 10 µM amounted to 1.86%. For the compound `COc1ccc(NC(=O)COc2nn(C)c3nc(C)cc(C)c23)cn1`, the cytotoxicity at 10 µM was -4.36%. As for `COc1ccccc1OC1(C(=O)O)CCN(c2ccccn2)CC1`, the cytotoxicity at 10 µM is 4.52%. As to `Cc1ccc(C(=O)N2CCCC(c3nncn3C)C2)c(C)c1` (stereo unspecified), the cytotoxicity at 10 µM is -14.1%. Regarding `O=C1N[C@H]2OCCC[C@H]2[C@H](c2ccc(C(=O)O)cc2)N1`, the cytotoxicity at 10 µM is -2.51%. Take `O=C(c1ccncc1)N1CCN(c2ccc(F)cc2Cl)CC1`: the cytotoxicity at 10 µM was -140%. Take `CSc1ccc(NCc2csc(C)n2)cc1F`: the cytotoxicity at 10 µM is -6.54%. `CN(Cc1cnn(C)c1)C1CCN(c2cccc(-c3cscn3)c2)CC1`: the cytotoxicity at 10 µM was -0.724%. For the compound `Cc1ccsc1C(Cn1ccnc1-c1ccccc1C(=O)O)N(C)C` (stereo unspecified), the cytotoxicity at 10 µM is -2.86%. On to `Cn1cc(Cl)cc1C(=O)N1CCC2(CCCN(CC3CC3)C2=O)C1` (stereo unspecified), for which the cytotoxicity at 10 µM is 1.96%.

For the compound `CC(C)Oc1ccc2c(NC(=O)CNC(N)=O)nn(CC(F)(F)F)c2c1`, the cytotoxicity at 10 µM is -5.89%. `COc1ccccc1C(=O)NS(=O)(=O)c1cccc(C#N)c1`: the cytotoxicity at 10 µM is -6.52%. `Cc1cc(C2CCCN2Cc2cccc(C(=O)Nc3nccs3)c2)no1` (stereo unspecified): the cytotoxicity at 10 µM is -4.12%. The figure for `c1ccc(-c2nnc3sc(CCN4CCCC4)nn23)cc1` is 6.04%. The figure for `Cc1cnc(CC2COCCN(Cc3nccn3C)C2)cn1` (stereo unspecified) is -2.25%. Consider `CC(=O)N1CCN([C@@H]2CC[C@@H](N(C)C(=O)C3CCCCC3)[C@H]2O)CC1`, for which the cytotoxicity at 10 µM was -10.6%. `CCN(CC)Cc1cnc2n1CCN(C1CCOC1)CC2` (stereo unspecified): the cytotoxicity at 10 µM is -146%. With `CCC1=N[C@@]2(CC[C@@H]3CN(Cc4ccccc4C)C[C@@H]32)C(=O)N1C`, the cytotoxicity at 10 µM was -107%. As for `CNC(=O)c1c(C)cccc1NCc1nnc(C2CC2)o1`, the cytotoxicity at 10 µM came out at 2.41%.

`CCOC(=O)N1CCN(C(=O)CCn2ccc3c(OC)cccc32)CC1`: the cytotoxicity at 10 µM was 9.69%.

Take `CCN1CCC2(C1)CN(S(=O)(=O)c1cn(C)cn1)C2`: the cytotoxicity at 10 µM was -109%. As for `Cn1ccnc1C(=O)NCc1cnc2n1CCN(CC1CC1)CC2`, the cytotoxicity at 10 µM was 5.93%. For `COCC(C)NC(=O)CN1CCCC1` (stereo unspecified), the cytotoxicity at 10 µM is -7.42%. As for `CCc1noc(C)c1C(=O)NCC(c1ccc(C)cc1)N(C)C` (stereo unspecified), the cytotoxicity at 10 µM is -5.57%. In the case of `COC(=O)CNc1cc(C(=O)NCC(F)(F)F)cc(F)c1C`, the cytotoxicity at 10 µM amounted to 6.05%. Take `CN(Cc1ccc(F)cc1F)Cc1cc2c(cc1Br)OCCO2`: the cytotoxicity at 10 µM was -111%. As for `CS(=O)(=O)N1CCN(C(=O)c2cncs2)CC(C(N)=O)C1` (stereo unspecified), the cytotoxicity at 10 µM came out at 2.9%.

Regarding `CC(=O)N1CCC2(CCN(Cc3cccc(F)c3)CC2)CC1`, the cytotoxicity at 10 µM was -5.46%. `COc1ccc(C)cc1C(C)NC(=O)CCn1cncn1` (stereo unspecified): the cytotoxicity at 10 µM is -7.82%. For the compound `CNC(=O)CCS(=O)(=O)Cc1nnnn1-c1ccccc1`, the cytotoxicity at 10 µM came out at 15.3%.

For the compound `O=C1CC(c2ccc3c(c2)OCO3)c2cnn(C3CCCC3)c2N1` (stereo unspecified), the cytotoxicity at 10 µM worked out at 24.3%.

`CCC(CC)NC(=O)Cn1cc(C(N)=O)c(-c2ccccc2)n1`: the cytotoxicity at 10 µM was -6.87%. In the case of `CCN(CCO)C[C@@H]1CN(c2cc(C(F)(F)F)cc(C)n2)C[C@@H]1CO`, the cytotoxicity at 10 µM is -1.7%. For the compound `Cc1ccc2nc(C)c(C)c(C(=O)N[C@H]3COC[C@@H]3N3CCCC3)c2c1`, the cytotoxicity at 10 µM is -45.8%. Turning to `Oc1cccc(CN2CCN(c3nccc(CCC(F)(F)F)n3)CC2)c1`, the cytotoxicity at 10 µM is -18.7%. The figure for `CCOc1cc(C(=O)N2CCCC(c3noc(CC)n3)C2)ccn1` (stereo unspecified) is -3.65%. On to `CN1CCCN(C(=O)c2nnn(-c3ccc(C(F)(F)F)cc3)n2)CC1`, for which the cytotoxicity at 10 µM is -7.37%. Take `COc1cccc(OCC2CCCN(C(=O)Cc3cccc(O)c3)C2)c1` (stereo unspecified): the cytotoxicity at 10 µM was -18.9%.

`COCCN1CC2(CCCN(c3ncnc4[nH]cnc34)C2)CCC1=O` (stereo unspecified): the cytotoxicity at 10 µM was -3.68%. Consider `COc1ccc(CC(=O)N2CCN(Cc3ccco3)C[C@@H]2C)cc1`, for which the cytotoxicity at 10 µM came out at 1.42%. For the compound `CC1CN(C)CCN1C(=O)c1ccn(-c2ccccc2)n1` (stereo unspecified), the cytotoxicity at 10 µM stood at 0.533%. As to `CS(=O)(=O)N1C[C@@H]2COC[C@@H](CC(=O)N3CCCO3)[C@@H]2C1`, the cytotoxicity at 10 µM is 11.1%. For `O=C(c1ccc(S(=O)(=O)NCC(F)F)cc1)N1CC[C@H]2CNC[C@H]21`, the cytotoxicity at 10 µM was -14%.

Regarding `COc1ccccc1C(=O)Nc1ccc([C@@H](O)[C@H]2COCC(=O)N2)cc1`, the cytotoxicity at 10 µM came out at 1.17%.

Consider `CCCNc1ncc(CN2C[C@@H]3CC[C@H]2CN(C2CCOCC2)C3)cn1`, for which the cytotoxicity at 10 µM is -7.84%. As to `O=C(c1ccco1)N1CCC(CSCc2ccco2)CC1`, the cytotoxicity at 10 µM was -6.49%. As for `c1ccc2oc(CCCN3CCCC3c3noc(C4CC4)n3)nc2c1` (stereo unspecified), the cytotoxicity at 10 µM was -13.5%.
